Source: PubChem (Broad Institute)
Pf Dd2 inh – P. falciparum Dd2 growth inhibition; SYBR Green, 72 h; stronger effect = lower value; activity change, % at 10 µM; actives 2.3% (n = 94,000); in the data active = activity change below about -80%; inconclusive = no clear call, values can overlap the other calls
KDM4C inh – KDM4C (human) demethylase inhibition | Q9H3R0 | GST-KDM4C 2-372, H3K9me3 peptide, LANCE TR-FRET | inhibition, % at 12.5 µM | actives 0.15% (n = 96,000);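 active = mean replicate inhibition above about 25%, with at least 55% of replicates also reaching it, limit read from the data, passing the limit was not always enough; inconclusive = only one of those two conditions met; inactive = neither condition met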
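System – N-terminal GST-fused human GASC-1 (KDM4C) fragment, residues 2-372 · Input – enzyme final amount 10 nM · Technique – LANCE TR-FRET, Eu antibody, ULight-streptavidin, EDTA, ex 340 nm, em 618/671 nm · Medium – HEPES buffer, pH 7.5, plus ascorbate · Incubation – enzyme reaction 30 min, then detection 60 min, both room temperature · Reagent – H3K9me3 peptide with Fe(II)/2OG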
T cruzi growth-1 – inhibitors of T. cruzi proliferation; T. cruzi beta-gal in NIH3T3, GalScreen luminescence, 90 h; AID 624255; actives 5.9% (n = 77,000); inhibition, % at 8.34 µM;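 active = mean inhibition above about 93%, with at least 55% of replicates each passing it, limit read from the data, passing the limit was not always enough; inconclusive = only one of those two conditions holds; inactive = neither condition holds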
IDH1 R132H inh – IDH1 R132H (human) inhibition. inhibition, % at 10 µM. actives 0.18% (n = 70,000). AID 624101. IDH1 R132H reductase, diaphorase/resazurin fluorescence, 60 min; in the data active = inhibition above about 34%; inconclusive = no clear call, values can overlap the other calls; inactive = below about 11%;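 also: 0% = DMSO and 100% = no enzyme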
Target sequence (O75874 whole entry R132H): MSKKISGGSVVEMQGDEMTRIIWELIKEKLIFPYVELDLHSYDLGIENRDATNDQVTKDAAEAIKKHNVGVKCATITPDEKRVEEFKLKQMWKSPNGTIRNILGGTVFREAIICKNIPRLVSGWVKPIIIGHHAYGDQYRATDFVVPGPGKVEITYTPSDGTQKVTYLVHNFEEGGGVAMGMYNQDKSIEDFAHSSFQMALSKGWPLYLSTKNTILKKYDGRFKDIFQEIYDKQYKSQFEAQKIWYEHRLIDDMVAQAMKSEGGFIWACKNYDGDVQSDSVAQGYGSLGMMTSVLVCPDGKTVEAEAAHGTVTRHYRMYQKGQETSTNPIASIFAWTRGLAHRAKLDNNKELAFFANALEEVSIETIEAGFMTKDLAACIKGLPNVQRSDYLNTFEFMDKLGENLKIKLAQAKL
T cruzi growth-2 – Trypanosoma cruzi proliferation inhibition | T. cruzi beta-gal in NIH3T3, GalScreen luminescence, 90 h | actives 72% (n = 5,600) | shares compounds with T cruzi growth-1 | inhibition, % at 8.35 µM;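 active = mean replicate inhibition above about 95% and at least 55% of replicates individually reaching it, limit read from the data; inconclusive = only one of the two criteria is met; inactive = neither criterion is met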
T cruzi growth-3 – blocks T. cruzi growth in NIH3T3 host cells | shares compounds with T cruzi growth-1 | T. cruzi beta-gal in NIH3T3, GalScreen luminescence, 90 h | inhibition, % at 2.09 µM | actives 21% (n = 5,600);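 active = mean inhibition above about 95%, with at least 55% of replicates also reaching it, limit read from the data; inconclusive = meets just one of the two conditions; inactive = meets neither condition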;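 also: plate controls were neutral control median for no effect and positive control median for full effect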
3T3 cytotox – NIH/3T3 (mouse) viability loss | AID 651742 | actives 14% (n = 5,600) | NIH/3T3 viability, CellTiter-Glo ATP luminescence, 90 h | cytotoxicity (signal decrease), % at 8.35 µM | shares compounds with T cruzi growth-1;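 active = mean signal decrease across replicates above about 35% based on untreated-well scatter, with enough replicates individually passing, limit read from the data; inconclusive = no rule stated though some were filed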;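 also: 0% = median of neutral control wells and 100% = median of positive control wells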
NIH3T3 tox 2 – cytotoxicity in mouse NIH/3T3 fibroblasts. shares compounds with T cruzi growth-1. NIH/3T3 viability, CellTiter-Glo ATP luminescence, 90 h. inhibition, % at 24.9 µM. actives 56% (n = 5,600);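 active = mean loss of cell viability signal at or above a set limit, and enough replicates individually reaching it; inconclusive = meets only the mean limit or only the replicate share; inactive = meets neither condition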;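 also: 0% = median of neutral control wells and 100% = median of positive control wells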
* = called active by the depositor; ? = inconclusive; . = no result given; ! = not confirmed by another sample. Shown are actives, neighbours in structure and some others; about 5.8% of the full set was active somewhere.

SMILES	Pf Dd2 inh	KDM4C inh	T cruzi growth-1	IDH1 R132H inh	T cruzi growth-2	T cruzi growth-3	3T3 cytotox	NIH3T3 tox 2
Cc1sc2nc(SCC(=O)O)n(-c3ccc(Cl)c(Cl)c3)c(=O)c2c1C	.	.	.	8	.	.	.	.
Cc1cc(C)cc(NC(=O)CN(c2cc([N+](=O)[O-])ccc2C)S(C)(=O)=O)c1	.	.	.	0	.	.	.	.
COc1ccc(S(=O)(=O)N(C)C[C@@H]2Oc3ncc(-c4cccc(C(F)(F)F)c4)cc3C(=O)N([C@H](C)CO)C[C@@H]2C)cc1	-56	1	106*	0	107*	48	8	49*
Cc1ccc(C)c(NC(=O)Cn2cc([N+](=O)[O-])cn2)c1	.	.	.	0	.	.	.	.
CC(C)C#Cc1ccc([C@@H]2[C@@H](CO)N3CCCCN(C(=O)Nc4ccccc4)C[C@H]23)cc1	-29	2	99*	.	100*	69	39*	105*
COc1ccccc1NC(=O)N1CCCCN2[C@@H](CO)[C@H](c3ccc(C#Cc4ccccc4)cc3)[C@@H]2C1	?	-3	112*	.	92	108*	118*	104*
O=C(CSc1n[nH]c(-c2ccc(Cl)cc2)n1)Nc1cccc(Br)c1	.	.	.	0	.	.	.	.
C[C@@H]1CN([C@@H](C)CO)C(=O)c2cc(NS(=O)(=O)c3ccc(F)cc3)ccc2O[C@@H](C)CCCCO[C@@H]1CN(C)Cc1ccccc1	-55	0	105*	-1	99*	82	20	107*
Cc1noc(C)c1S(=O)(=O)N(C)C[C@H]1OCCCC[C@H](C)Oc2ccc(NC(=O)Nc3ccc4c(c3)OCO4)cc2C(=O)N([C@H](C)CO)C[C@@H]1C	-22	-2	90	3	.	.	.	.
CC(C)C#Cc1ccc2c(c1)O[C@@H](CN(C)C(=O)c1cccc(F)c1)[C@@H](C)CN([C@H](C)CO)S2(=O)=O	-67	-1	105*	-5	102*	61	15	54*
CCOC(=O)c1c(NC(=O)CSc2nccc(C)n2)sc(C)c1C	.	.	.	0	.	.	.	.
C[C@H](CO)N1C[C@H](C)[C@@H](CN(C)Cc2ccc(Oc3ccccc3)cc2)Oc2c(NC(=O)C3CCCCC3)cccc2C1=O	-35	-3	?	.	104*	89	-28	104*
C/C(=N\n1c(-c2ccccc2)n[nH]c1=O)c1ccccc1	.	.	.	0	.	.	.	.
COc1ccccc1C#Cc1cnc2c(c1)C(=O)N([C@@H](C)CO)C[C@H](C)[C@H](CN(C)C(=O)CC1CC1)O2	-46	-1	33	0	.	.	.	.
COC(=O)c1cc(NC(=S)NCc2cccnc2)cc(C(=O)OC)c1	.	.	.	0	.	.	.	.
CC(C)NS(=O)(=O)c1ccc(OCC(N)=O)cc1	.	.	.	0	.	.	.	.
C[C@@H]1CN([C@H](C)CO)C(=O)c2cc(NC(=O)Nc3cccc4ccccc34)ccc2O[C@@H](C)CCCCO[C@@H]1CN(C)Cc1ccc(C(F)(F)F)cc1	-87*	-5	?	.	102*	108*	8	-3
N#C[C@@H]1[C@@H](c2ccc(C#Cc3cccnc3)cc2)[C@@H](CO)N1C(=O)C1CC1	15	0	37	.	.	.	.	.
C[C@@H]1CN([C@H](C)CO)C(=O)c2cc(NC(=O)C3CCCCC3)ccc2O[C@@H](C)CCCCO[C@H]1CN(C)S(=O)(=O)c1ccc(F)cc1	-80	-1	26	2	.	.	.	.
COc1ccc(NC(=O)N2CCCCN3[C@H](C2)[C@@H](c2ccc(C#Cc4ccccc4)cc2)[C@@H]3CO)cc1	-73	.	?	.	104*	119*	60*	104*
COc1cc(-c2nnc(SCC(=O)c3ccc(Cl)cc3)n2C)cc(OC)c1OC	.	.	.	0	.	.	.	.
O=C(c1ccccc1)N1CC[C@H]2[C@H](CO)Nc3ccc(C#Cc4cccc(F)c4)cc3[C@H]21	-34	0	122*	.	112*	79	10	39*
COC(=O)c1c(-c2cccc(C)c2)csc1NC(=O)c1ccccc1[N+](=O)[O-]	.	.	.	0	.	.	.	.
C[C@H]1CCCCO[C@H](CN(C)C(=O)Nc2cccc3ccccc23)[C@@H](C)CN([C@@H](C)CO)C(=O)c2cc(NS(=O)(=O)c3ccc(Cl)cc3)ccc2O1	-66	0	?	.	97*	119*	-26	-10
C[C@H](CO)N1C[C@H](C)[C@H](CN(C)C(=O)Nc2ccc(F)cc2)OCCCC[C@H](C)Oc2ccc(NC(=O)Cc3ccccc3)cc2C1=O	4	-1	104*	.	101*	40	-21	6
SMILES	Pf Dd2 inh	KDM4C inh	T cruzi growth-1	IDH1 R132H inh	T cruzi growth-2	T cruzi growth-3	3T3 cytotox	NIH3T3 tox 2
Cc1ccc(C)c(OCCNS(=O)(=O)c2cc([N+](=O)[O-])ccc2C)c1	.	.	.	0	.	.	.	.
Cc1ccc(S(=O)(=O)Nc2ccc3c(c2)C(=O)N([C@@H](C)CO)C[C@@H](C)[C@@H](CN(C)Cc2ccc4c(c2)OCO4)OCCCC[C@@H](C)O3)cc1	-67	0	45	5	.	.	.	.
C[C@@H](O)C#Cc1ccc([C@@H]2[C@H]3CN(S(=O)(=O)Cc4ccccc4)CCCCN3[C@H]2CO)cc1	-5	0	48	.	.	.	.	.
O=C(Nc1ccc(F)cc1)N1CCCCN2[C@H](CO)[C@@H](c3ccc(-c4ccccc4F)cc3)[C@@H]2C1	-31	.	112*	.	101*	104*	32	104*
C[C@@H]1CCCCO[C@@H](CN(C)C(=O)Nc2ccc3c(c2)OCO3)[C@@H](C)CN([C@H](C)CO)C(=O)c2cc(N(C)C)ccc2O1	-6	-1	96*!	-3	41	-8	-10	-9
C/C=C/c1ccc([C@H]2[C@@H](CO)N3CCCCN(C(=O)Nc4ccccc4F)C[C@@H]23)cc1	21	-2	110*	.	98*	52	-13	2
Nc1cc(=O)[nH]c(SCC(=O)NCc2ccco2)n1	.	.	.	1	.	.	.	.
